The nature of the first assay: Synergistic cytotoxicity against mouse L5178 cells expressing human ABCB1 assessed as combination index at ED50 using 7.5:1 test compound to doxorubicin ratio after 48 hrs by MTT-based checkerboard microplate method. In kind it is functional. The gist of the method: (§1)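 Checkerboard microplate combinations of compound with doxorubicin at constant molar ratios. 5 × 10^4 cells/well in McCoy's 5A, 48 h at 37°C, 5% CO2. MTT added to 0.5 mg/mL final for 4 h, SDS/HCl overnight, OD read at 540 and 630 nm. Combination indices derived per ratio for 50%, 75% and 90% growth inhibition by median-effect analysis.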
With `CCO/N=C1\C=C2[C@H](CC[C@]3(C)[C@@H]([C@@]4(C)OC(C)(C)O[C@@H]4CCC(C)(C)O)CC[C@@]23O)[C@@]2(C)C[C@@H]3OC(C)(C)O[C@@H]3C[C@@H]12`, the CI came to 0.18.

Another assay can be described thus: Synergistic cytotoxicity against mouse L5178 cells expressing human ABCB1 assessed as combination index at ED75 using 7.5:1 test compound to doxorubicin ratio after 48 hrs by MTT-based checkerboard microplate method. In kind it is functional. The gist of the method:
as §1
With `CCO/N=C1\C=C2[C@H](CC[C@]3(C)[C@@H]([C@@]4(C)OC(C)(C)O[C@@H]4CCC(C)(C)O)CC[C@@]23O)[C@@]2(C)C[C@@H]3OC(C)(C)O[C@@H]3C[C@@H]12`, the CI is recorded as 0.14.

Another assay is described as follows: Synergistic cytotoxicity against mouse L5178 cells expressing human ABCB1 assessed as combination index at ED90 using 7.5:1 test compound to doxorubicin ratio after 48 hrs by MTT-based checkerboard microplate method. In kind it is functional. The gist of the method:
as §1
`CCO/N=C1\C=C2[C@H](CC[C@]3(C)[C@@H]([C@@]4(C)OC(C)(C)O[C@@H]4CCC(C)(C)O)CC[C@@]23O)[C@@]2(C)C[C@@H]3OC(C)(C)O[C@@H]3C[C@@H]12`: the CI is reported as 0.12.

A further assay is described as follows: Synergistic cytotoxicity against mouse L5178 cells assessed as combination index at ED50 using 37.5:1 test compound to doxorubicin ratio after 48 hrs by MTT-based checkerboard microplate method. The format is functional. In outline: as §1
Consider `CCO/N=C1\C=C2[C@H](CC[C@]3(C)[C@@H]([C@@]4(C)OC(C)(C)O[C@@H]4CCC(C)(C)O)CC[C@@]23O)[C@@]2(C)C[C@@H]3OC(C)(C)O[C@@H]3C[C@@H]12`, for which the CI is on record as 0.55.

The nature of a further assay: Synergistic cytotoxicity against mouse L5178 cells assessed as combination index at ED75 using 37.5:1 test compound to doxorubicin ratio after 48 hrs by MTT-based checkerboard microplate method. The format is functional. The gist of the method: as §1
Take `CCO/N=C1\C=C2[C@H](CC[C@]3(C)[C@@H]([C@@]4(C)OC(C)(C)O[C@@H]4CCC(C)(C)O)CC[C@@]23O)[C@@]2(C)C[C@@H]3OC(C)(C)O[C@@H]3C[C@@H]12`: the CI was determined as 0.58.

The next assay is described as follows: Synergistic cytotoxicity against mouse L5178 cells assessed as combination index at ED90 using 37.5:1 test compound to doxorubicin ratio after 48 hrs by MTT-based checkerboard microplate method. The format is functional. In outline:
as §1
As for `CCO/N=C1\C=C2[C@H](CC[C@]3(C)[C@@H]([C@@]4(C)OC(C)(C)O[C@@H]4CCC(C)(C)O)CC[C@@]23O)[C@@]2(C)C[C@@H]3OC(C)(C)O[C@@H]3C[C@@H]12`, the CI is recorded as 0.6.

Another assay in a line: Synergistic cytotoxicity against mouse L5178 cells assessed as combination index at ED50 using 75:1 test compound to doxorubicin ratio after 48 hrs by MTT-based checkerboard microplate method. The format is functional. In outline:
as §1
For `CCO/N=C1\C=C2[C@H](CC[C@]3(C)[C@@H]([C@@]4(C)OC(C)(C)O[C@@H]4CCC(C)(C)O)CC[C@@]23O)[C@@]2(C)C[C@@H]3OC(C)(C)O[C@@H]3C[C@@H]12`, the CI came out at 0.59.

The next assay can be described thus: Synergistic cytotoxicity against mouse L5178 cells assessed as combination index at ED75 using 75:1 test compound to doxorubicin ratio after 48 hrs by MTT-based checkerboard microplate method. The format is functional. The gist of the method: as §1
Regarding `CCO/N=C1\C=C2[C@H](CC[C@]3(C)[C@@H]([C@@]4(C)OC(C)(C)O[C@@H]4CCC(C)(C)O)CC[C@@]23O)[C@@]2(C)C[C@@H]3OC(C)(C)O[C@@H]3C[C@@H]12`, the CI is given as 0.7.

A further assay can be described thus: Synergistic cytotoxicity against mouse L5178 cells assessed as combination index at ED90 using 75:1 test compound to doxorubicin ratio after 48 hrs by MTT-based checkerboard microplate method. The format is functional. The gist of the method: as §1
On to `CCO/N=C1\C=C2[C@H](CC[C@]3(C)[C@@H]([C@@]4(C)OC(C)(C)O[C@@H]4CCC(C)(C)O)CC[C@@]23O)[C@@]2(C)C[C@@H]3OC(C)(C)O[C@@H]3C[C@@H]12`, for which the CI is recorded as 0.84.

The next assay can be described thus: Synergistic cytotoxicity against mouse L5178 cells expressing human ABCB1 assessed as combination index at ED50 using 60:1 test compound to doxorubicin ratio after 48 hrs by MTT-based checkerboard microplate method. The format is functional. In outline: as §1
On to `CCO/N=C1\C=C2[C@H](CC[C@]3(C)[C@@H]([C@@]4(C)OC(C)(C)O[C@@H]4CCC(C)(C)O)CC[C@@]23O)[C@@]2(C)C[C@@H]3OC(C)(C)O[C@@H]3C[C@@H]12`, for which the CI worked out at 0.31.

The next assay is described as follows: Synergistic cytotoxicity against mouse L5178 cells expressing human ABCB1 assessed as combination index at ED75 using 60:1 test compound to doxorubicin ratio after 48 hrs by MTT-based checkerboard microplate method. In kind it is functional. In outline:
as §1
As for `CCO/N=C1\C=C2[C@H](CC[C@]3(C)[C@@H]([C@@]4(C)OC(C)(C)O[C@@H]4CCC(C)(C)O)CC[C@@]23O)[C@@]2(C)C[C@@H]3OC(C)(C)O[C@@H]3C[C@@H]12`, the CI came to 0.35.

The next assay can be described thus: Synergistic cytotoxicity against mouse L5178 cells expressing human ABCB1 assessed as combination index at ED90 using 60:1 test compound to doxorubicin ratio after 48 hrs by MTT-based checkerboard microplate method. In kind it is functional. The gist of the method:
as §1
`CCO/N=C1\C=C2[C@H](CC[C@]3(C)[C@@H]([C@@]4(C)OC(C)(C)O[C@@H]4CCC(C)(C)O)CC[C@@]23O)[C@@]2(C)C[C@@H]3OC(C)(C)O[C@@H]3C[C@@H]12`: the CI amounted to 0.41.

The nature of another assay: Synergistic cytotoxicity against mouse L5178 cells assessed as combination index at ED50 using 300:1 test compound to doxorubicin ratio after 48 hrs by MTT-based checkerboard microplate method. In kind it is functional. In outline:
as §1
Consider `CCO/N=C1\C=C2[C@H](CC[C@]3(C)[C@@H]([C@@]4(C)OC(C)(C)O[C@@H]4CCC(C)(C)O)CC[C@@]23O)[C@@]2(C)C[C@@H]3OC(C)(C)O[C@@H]3C[C@@H]12`, for which the CI amounted to 1.09.

A short description of the next assay: Synergistic cytotoxicity against mouse L5178 cells assessed as combination index at ED75 using 300:1 test compound to doxorubicin ratio after 48 hrs by MTT-based checkerboard microplate method. The format is functional. The gist of the method:
as §1
For `CCO/N=C1\C=C2[C@H](CC[C@]3(C)[C@@H]([C@@]4(C)OC(C)(C)O[C@@H]4CCC(C)(C)O)CC[C@@]23O)[C@@]2(C)C[C@@H]3OC(C)(C)O[C@@H]3C[C@@H]12`, the CI worked out at 1.08.

The nature of the next assay: Synergistic cytotoxicity against mouse L5178 cells assessed as combination index at ED90 using 300:1 test compound to doxorubicin ratio after 48 hrs by MTT-based checkerboard microplate method. The format is functional. The gist of the method:
as §1
With `CCO/N=C1\C=C2[C@H](CC[C@]3(C)[C@@H]([C@@]4(C)OC(C)(C)O[C@@H]4CCC(C)(C)O)CC[C@@]23O)[C@@]2(C)C[C@@H]3OC(C)(C)O[C@@H]3C[C@@H]12`, the CI is 1.06.

The nature of the next assay: Synergistic cytotoxicity against mouse L5178 cells assessed as combination index at ED50 using 600:1 test compound to doxorubicin ratio after 48 hrs by MTT-based checkerboard microplate method. The format is functional. The gist of the method:
as §1
`CCO/N=C1\C=C2[C@H](CC[C@]3(C)[C@@H]([C@@]4(C)OC(C)(C)O[C@@H]4CCC(C)(C)O)CC[C@@]23O)[C@@]2(C)C[C@@H]3OC(C)(C)O[C@@H]3C[C@@H]12`: the CI is listed as 1.02.

Another assay in a line: Synergistic cytotoxicity against mouse L5178 cells assessed as combination index at ED75 using 600:1 test compound to doxorubicin ratio after 48 hrs by MTT-based checkerboard microplate method. The format is functional. In outline: as §1
For `CCO/N=C1\C=C2[C@H](CC[C@]3(C)[C@@H]([C@@]4(C)OC(C)(C)O[C@@H]4CCC(C)(C)O)CC[C@@]23O)[C@@]2(C)C[C@@H]3OC(C)(C)O[C@@H]3C[C@@H]12`, the CI stood at 0.95.

A short description of a further assay: Synergistic cytotoxicity against mouse L5178 cells assessed as combination index at ED90 using 600:1 test compound to doxorubicin ratio after 48 hrs by MTT-based checkerboard microplate method. The format is functional. The gist of the method: as §1
Regarding `CCO/N=C1\C=C2[C@H](CC[C@]3(C)[C@@H]([C@@]4(C)OC(C)(C)O[C@@H]4CCC(C)(C)O)CC[C@@]23O)[C@@]2(C)C[C@@H]3OC(C)(C)O[C@@H]3C[C@@H]12`, the CI was determined as 0.89.

The values above are taken from ChEMBL document CHEMBL4145462, “Nitrogen-containing ecdysteroid derivatives vs. multi-drug resistance in cancer: Preparation and antitumor activity of oximes, oxime ethers and a lactam” (Eur J Med Chem, 2018).
